The text below walks through data of ChEMBL document CHEMBL1157555, “Synthesis and pharmacological evaluation of novel 1,3,8- and 1,3,7,8-substituted xanthines as adenosine receptor antagonists” (Bioorg Med Chem, 2010).

One assay has as its target T1, Adenosine receptor A1 (Homo sapiens, UniProt P30542).
T1 sequence (P30542 whole entry): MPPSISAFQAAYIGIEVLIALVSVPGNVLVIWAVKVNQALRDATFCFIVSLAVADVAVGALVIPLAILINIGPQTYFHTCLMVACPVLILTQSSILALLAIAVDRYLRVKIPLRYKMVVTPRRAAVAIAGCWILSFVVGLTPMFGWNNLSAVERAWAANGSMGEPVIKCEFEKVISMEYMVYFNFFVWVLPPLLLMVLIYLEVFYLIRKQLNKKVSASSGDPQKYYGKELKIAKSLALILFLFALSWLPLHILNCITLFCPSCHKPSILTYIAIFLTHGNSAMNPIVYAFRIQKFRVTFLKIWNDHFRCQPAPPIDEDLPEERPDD
The experiment in a line: Displacement of [3H]DPCPX from human recombinant adenosine A1 receptor expressed in CHO cells by microplate beta scintillation counter. The class given is cell-based. An outline of the steps:
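Membranes from CHO cells expressing human A1 were labelled with 2 nM [3H]DPCPX. Non-specific binding was defined with (R)-PIA. Incubation ran 60 min at 25 °C, then samples were filtered and counted by beta scintillation. IC50 came from non-linear regression, and Ki from Cheng–Prusoff. Weak or poorly soluble compounds were reported as % inhibition of specific binding at a single concentration. Mean of 3 experiments, each in duplicate.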
In general terms: Displacement assays read how much labelled ligand stays bound in the presence of the test substance.

In assay [1] the target is T2, Adenosine receptor A2a (Homo sapiens, UniProt P29274). Put plainly: Displacement of [3H]ZM241385 from human recombinant adenosine A2A receptor expressed in human HeLa cells by microplate beta scintillation counter. The class given is cell-based. An outline of the steps:
(§1)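 Competition used HeLa cell membranes expressing human A2A with [3H]ZM241385. Non-specific binding was set with NECA. Incubation was 30 min at 25 °C, then filtration and beta scintillation counting. IC50 from non-linear regression was converted to Ki (Cheng–Prusoff). Weak or poorly soluble compounds were reported as % inhibition of specific binding at a single concentration. Three experiments, each in duplicate.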

Another assay addresses T3, Adenosine receptor A2b (Homo sapiens, UniProt P29275).
T3 sequence (P29275 whole entry): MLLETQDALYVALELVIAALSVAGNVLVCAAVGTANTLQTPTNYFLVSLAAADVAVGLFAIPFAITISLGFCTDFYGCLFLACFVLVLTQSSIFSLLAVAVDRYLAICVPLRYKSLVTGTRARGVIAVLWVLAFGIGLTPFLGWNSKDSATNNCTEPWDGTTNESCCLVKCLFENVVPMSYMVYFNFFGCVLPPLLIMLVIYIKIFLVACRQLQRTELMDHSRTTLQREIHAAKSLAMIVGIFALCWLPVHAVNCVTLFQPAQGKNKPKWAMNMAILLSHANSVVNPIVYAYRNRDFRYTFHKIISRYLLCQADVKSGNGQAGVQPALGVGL
The experiment in a line: Displacement of [3H]DPCPX from human recombinant adenosine A2B receptor expressed in HEK293 cells by microplate beta scintillation counter. The class given is cell-based. An outline of the steps:
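Membranes from HEK-293 cells expressing human A2B were labelled with 35 nM [3H]DPCPX. Incubation ran 30 min at 25 °C, followed by filtration and beta scintillation counting. IC50 was fitted by non-linear regression and converted to Ki by Cheng–Prusoff. Weak or poorly soluble compounds were given as % inhibition of specific binding at a single concentration. n = 3, each in duplicate.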

Another assay concerns the target T4, Adenosine receptor A3 (Homo sapiens, UniProt P0DMS8).
T4 sequence (P0DMS8 whole entry): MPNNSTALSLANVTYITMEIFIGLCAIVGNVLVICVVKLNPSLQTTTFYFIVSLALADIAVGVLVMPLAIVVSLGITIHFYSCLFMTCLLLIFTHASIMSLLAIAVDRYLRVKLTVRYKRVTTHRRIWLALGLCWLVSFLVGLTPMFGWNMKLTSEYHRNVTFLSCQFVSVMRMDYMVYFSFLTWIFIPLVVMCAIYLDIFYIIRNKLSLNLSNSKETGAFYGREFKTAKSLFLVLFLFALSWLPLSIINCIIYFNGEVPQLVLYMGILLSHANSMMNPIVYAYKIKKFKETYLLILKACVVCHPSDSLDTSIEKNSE
The experiment in a line: Displacement of [3H]NECA from human recombinant adenosine A3 receptor expressed in human HeLa cells by microplate beta scintillation counter. It is filed as cell-based. The gist of the method:
(§2)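 HeLa-A3 cell membranes were labelled with 30 nM [3H]NECA. Non-specific binding was defined with (R)-PIA. After 180 min at 25 °C, samples were filtered and counted by beta scintillation. Ki was calculated by Cheng–Prusoff from IC50 obtained by non-linear regression. Weak or poorly soluble compounds were reported as % inhibition of specific binding at a single concentration. Mean of 3 experiments in duplicate.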

Assay [2] is filed under the species Homo sapiens. Put plainly: Selectivity ratio of Ki for human adenosine A2A receptor to Ki for human adenosine A2B receptor. An outline of the steps:
(§3)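 Ratios of Ki values at each human subtype to Ki at human A2B (HEK-293 membranes, [3H]DPCPX). Each Ki was derived by Cheng–Prusoff from IC50 of radioligand competition binding in membranes of transfected cells. Results are the mean of 3 experiments, each in duplicate.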

Assay [3] is filed under the species Homo sapiens. Put plainly: Selectivity ratio of Ki for human adenosine A1 receptor to Ki for human adenosine A2B receptor. An outline of the steps:
as §3

Assay [4] is filed under the species Homo sapiens. Put plainly: Selectivity ratio of Ki for human adenosine A3 receptor to Ki for human adenosine A2B receptor. An outline of the steps: as §3
The target of assay [5] is T5, Adenosine receptor A3 (Homo sapiens) (UniProt P0DMS8).
T5 sequence (whole entry): T4 sequence (P0DMS8 whole entry)
The experiment in a line: Displacement of [3H]NECA from human recombinant adenosine A3 receptor expressed in human HeLa cells at 1 uM by microplate beta scintillation counter. The class given is cell-based. The gist of the method:
as §2

In assay [6] the target is T2, Adenosine receptor A2a. Put plainly: Displacement of [3H]ZM241385 from human recombinant adenosine A2A receptor expressed in human HeLa cells at 1 uM by microplate beta scintillation counter. The class given is cell-based. The gist of the method:
as §1

T2 sequence (P29274 whole entry): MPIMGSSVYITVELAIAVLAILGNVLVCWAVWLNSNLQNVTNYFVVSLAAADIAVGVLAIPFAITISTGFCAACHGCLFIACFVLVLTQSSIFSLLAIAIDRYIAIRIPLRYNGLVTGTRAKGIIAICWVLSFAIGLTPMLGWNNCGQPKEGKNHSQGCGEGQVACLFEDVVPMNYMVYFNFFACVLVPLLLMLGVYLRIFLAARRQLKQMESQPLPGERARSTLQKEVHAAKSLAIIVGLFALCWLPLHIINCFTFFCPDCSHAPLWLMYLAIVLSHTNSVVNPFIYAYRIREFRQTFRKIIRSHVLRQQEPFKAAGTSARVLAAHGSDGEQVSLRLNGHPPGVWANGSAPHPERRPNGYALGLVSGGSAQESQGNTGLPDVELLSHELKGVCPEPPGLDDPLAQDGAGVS

For orientation: Ki means a dissociation constant, usually derived from enzyme kinetics or from competition with a known ligand. For `CCCn1c(=O)c2[nH]c(-c3ccccc3)nc2n(CCSCC)c1=O`, the Ki is 0.0933 µM at Adenosine receptor A1, 1.45 µM at Adenosine receptor A2a [1], 0.191 µM at Adenosine receptor A2b and 0.117 µM on Adenosine receptor A3. Further, the values for the Ratio Ki in the assay listed under Homo sapiens [2], in the assay filed under Homo sapiens [3] and in the assay listed under Homo sapiens [4] were 7.6, 0.5 and 0.6, respectively.
Turning to `CCn1c(=O)c2c(nc(Cc3cccs3)n2C)n(Cc2cccs2)c1=O`, the Ki on Adenosine receptor A1 is 0.0955 µM; at Adenosine receptor A2a [1] it was 0.123 µM; at Adenosine receptor A2b, 0.0355 µM. Further, in assay [5], the Activity was 1%. The Ratio Ki worked out at 3.5 in the assay filed under Homo sapiens [2] and 2.7 in the assay filed under Homo sapiens [3].
As to `CCCn1c(=O)c2[nH]c(-c3ccccc3)nc2n(CC[S+]([O-])CC)c1=O` (centres undefined), the Ki on Adenosine receptor A1 was 0.195 µM; on Adenosine receptor A2b, 0.589 µM; on Adenosine receptor A3, 0.245 µM. Also, the Activity at Adenosine receptor A2a [6] was found to be 9%. For the same molecule, the Ratio Ki in the assay filed under Homo sapiens [4] came out at 0.4.
As to `CCn1c(=O)c2[nH]c(Cc3cccs3)nc2n(Cc2cccs2)c1=O`, the inhibition constant (Ki) on Adenosine receptor A1 was 0.676 µM; on Adenosine receptor A2a [1] it was 3.98 µM; at Adenosine receptor A2b it was 0.138 µM; on Adenosine receptor A3, 0.813 µM. Besides, the Ratio Ki came out at 28.9 in the assay listed under Homo sapiens [2], 4.9 in the assay filed under Homo sapiens [3] and 5.9 in the assay listed under Homo sapiens [4].
`CCn1c(=O)c2c(nc(Cc3cccs3)n2C)n(Cc2ccccc2)c1=O`: the Ki at Adenosine receptor A1 is 0.389 µM; on Adenosine receptor A2a [1] it was 0.759 µM; on Adenosine receptor A2b, 0.372 µM. For the same molecule, the Activity in [5] was 6%. Moreover, the Ratio Ki worked out at 2.1 in the assay filed under Homo sapiens [2] and 1.1 in the assay listed under Homo sapiens [3].
For `CCn1c(=O)c2c(nc(Cc3ccco3)n2C)n(Cc2cccs2)c1=O`, the Ki at Adenosine receptor A1 was 0.1 µM; on Adenosine receptor A2a [1], 0.219 µM; on Adenosine receptor A2b, 0.0269 µM. The Activity in assay [5] was 22%. Besides, the values for the Ratio Ki in the assay listed under Homo sapiens [2] and in the assay filed under Homo sapiens [3] were 8.1 and 3.7, respectively.
Take `CCSCCn1c(=O)n(CC)c(=O)c2[nH]c(-c3ccccc3)nc21`: the Ki was 0.148 µM at Adenosine receptor A1, 0.479 µM at Adenosine receptor A2b and 0.407 µM at Adenosine receptor A3. The Activity at Adenosine receptor A2a [6] is 12%. Also, the figures for the Ratio Ki in the assay listed under Homo sapiens [3] and in the assay listed under Homo sapiens [4] were 0.3 and 0.9, respectively.
As for `CCn1c(=O)c2c(nc(Cc3c(F)cccc3F)n2C)n(Cc2cccs2)c1=O`, the results for the Ki at Adenosine receptor A1, at Adenosine receptor A2a [1] and at Adenosine receptor A2b were 0.12 µM, 0.178 µM and 0.135 µM, respectively. For the same molecule, in assay [5], the Activity was 20%. The Ratio Ki in the assay listed under Homo sapiens [2] was 1.3; in the assay listed under Homo sapiens [3] it was 0.9.
